Where “and” joins values, the source holds several entries; their conditions need not be identical. Equal values may be shown once. Read-outs that look alike come from different tables or passages of the source.
Assays:
human CD1d = human CD1d (Homo sapiens, UniProt P15813); type: binding
Method in brief: (§1)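 Plates coated with goat anti-mouse IgG Fc-gamma antibody, then washed three times with PBS/Tween. Added human or mouse CD1d-Ig dimer (5 μg/mL) mixed with competitor lipid and 18:1 biotinyl-PE (2 μg/mL) in PBS. Bound biotinyl-PE detected with HRP-avidin. Biotinyl-PE Kd obtained by titration without competitor, fitted to Y = (Bmax*X)/(Kd + X). Competitor constants derived by curve fitting.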

mouse CD1d = molecular target: T1, mouse CD1d (Mus musculus, UniProt P11609); type: binding; conditions: competitor of Biotinyl PE (2 μg/mL), CD1d dimer
T1 sequence (P11609 22-305 limits assumed): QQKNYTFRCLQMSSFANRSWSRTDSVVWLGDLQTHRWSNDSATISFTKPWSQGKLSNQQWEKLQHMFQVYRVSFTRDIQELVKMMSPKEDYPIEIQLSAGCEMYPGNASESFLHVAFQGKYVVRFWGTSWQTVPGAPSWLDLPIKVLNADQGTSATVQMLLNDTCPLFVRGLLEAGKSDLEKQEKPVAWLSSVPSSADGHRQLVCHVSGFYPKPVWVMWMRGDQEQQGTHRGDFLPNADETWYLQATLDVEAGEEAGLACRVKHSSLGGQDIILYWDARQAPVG
T1 sequence (P01887 21-119 partner): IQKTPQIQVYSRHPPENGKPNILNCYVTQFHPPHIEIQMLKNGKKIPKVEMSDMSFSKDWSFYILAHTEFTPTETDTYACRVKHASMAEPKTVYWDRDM
Method in brief: as §1

[1] = system: α-GalCer-induced NKT cell activation; assay: In vivo α-GalCer-induced serum cytokine production; set-up: species or system C57BL/6 mice; conditions: 1 μg α-GalCer intravenously
Method in brief: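 C57BL/6 mice, 6–8 weeks old, kept pathogen-free. Given α-GalCer 1 μg intravenously, with or without the test ganglioside at several concentrations. Serum taken at 2, 6, 12, 24, 48 and 72 h. IFN-γ measured by sandwich ELISA on two dilutions of pooled sera, reported as mean ± SD.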

NKT cells = assay: Staining of NKT cells with lipid-loaded CD1d-Ig dimers; type: cell-based; conditions: human and mouse CD1d-Ig dimers loaded overnight
Method in brief: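 Human or mouse CD1d-mouse IgG dimer (1 μg) loaded overnight at 37°C with 1.4 μg lipid or ascites in 50 μL PBS. Used to stain 2 × 10^5 NKT cells on ice for 30 min. Cells washed twice in PBS/5% FBS, then stained with PE rat anti-mouse IgG1 (A85-1) on ice for 30 min; anti-human CD3ε-APC added for human cells. Analysed by flow cytometry.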

[2] = system: CD1d-mediated activation of NKT cells (hybridomas DN32.D3, N38-3C3, N37-1A12); type: cell-based, mouse; conditions: 4 h
Method in brief: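 APCs were L cells stably transfected with WT cd1d1 cDNA. Treated with test ganglioside at increasing concentrations for 4 h at 37°C, washed extensively with PBS, then cocultured with hybridomas DN32.D3, N37-1A12 and N38-3C3 for 20–24 h at 37°C. IL-2 measured by sandwich ELISA. Triplicates, mean ± SEM; experiment repeated three times.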

canonical NKT cell = conditions: high concentrations; ref [9], [24]; cited from earlier work

Compound CCCCCCCC/C=C\CCCCCCCC(=O)OC[C@H](COP(=O)(O)OCCNC(=O)CCCCCN)OC(=O)CCCCCCC/C=C\CCCCCCCC [18:1 PE lipid, 1,2-Dioleoyl-sn-Glycero-3-Phosphoethanolamine-N-(hexanoylamine)] has an IC50 (human CD1d; read-out: IC50 in hCD1d, competitor of Biotinyl PE (2 μg/mL), CD1d dimer) of 882 ± 125 nM and an IC50 (mouse CD1d; read-out: IC50 in mCD1d) of 843 ± 181 nM.

For CCCCCCCCCCCCCCCCCCCCCCCCCC(=O)N[C@@H](CO[C@H]1O[C@H](CO)[C@H](O)[C@H](O)[C@H]1O)[C@H](O)[C@H](O)CCCCCCCCCCCCCC [α-GalCer, α-galactosylceramide], the IC50 (human CD1d) was 84 ± 10 nM, the IC50 (mouse CD1d; IC50 in mCD1d) was 95 nM and 95.1 nM and the “time at which serum IFN-γ production was detectable” value [1] was 2 h. The “time of peak serum IFN-γ production” value [1] was 24 h, the “time of return of serum IFN-γ to baseline” value [1] was at most 48 h and the “binding of lipid-loaded CD1d-Ig dimers to NKT cells” value (NKT cells) was “bound to NKT cells”.

With GT1b the “inhibition of CD1d-mediated activation of NKT cells” value ([2]; increasing doses of purified ganglioside, IL-2 (Fig 3A-C)) was “Only GD3 inhibited”.

For gangliotriaosylceramide [Gg3Cer], the “reduction in NKT cell activation” value ([2]; gangliosides 5μg/ml, IL-2 (Fig 3D)) is listed as “only incubation with GD3 resulted in a significant reduction” and the “inhibition of canonical NKT cell activation” value (canonical NKT cell) is listed as “inhibit canonical NKT cell activation when used at high concentrations”.
